According to PubChem BioAssay:
Calls of active or inactive are those of the source.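 How the source made its calls, unless noted: active means viability at or below 10% of carrier control in both of two separate runs; inconclusive means viability at or below 10% in only one of the two runs; inactive means the rest.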

What was measured:
[1] = reduced viability of SK-BR-3 breast cancer cells – cell-based, 24 h, human, pilot screen (AID 572); conditions: SK-BR-3 viability, CellTiter-Glo luminescence, at 10 µM, stronger effect = lower value;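 further: compound exposure lasted between 18 and 24 h rather than exactly 24 h; 100% = carrier-treated control wells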
[2] = HUVEC growth inhibition – cell-based, human, primary screen (AID 575;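 active means viability at or below 30% in both replicate assays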;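 further: 100% = median of untreated cell wells with 0.1% DMSO on each plate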); conditions: HUVEC proliferation, CellTiter-Glo luminescence, 72 h; at 10 µM; stronger effect = lower value
In short: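 Test system – primary HUVEC, no more than 12 passages · Dosing – one dose, 10 µM final, 0.1% DMSO · Times – 72 h treatment at 37 °C · Measured by – ATP-based CellTiter-Glo luminescent read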

[3] = H69AR cell proliferation blockers – human, duplicate replicates, primary screen (AID 580;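 active means viability at or under a set limit in both replicates, limit being median viability minus 3 SD, cut at about 48% in these data, passing the limit was not always enough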;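 further: 100% = mean luminescence of untreated wells and 0% = no signal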); conditions: H69AR lung tumor cells viability, ATP luminescence, 72 h; at 10 µM; stronger effect = lower value
[4] = MRP1 drug-resistance reversers in H69AR cells – cell-based, doxorubicin co-treatment, pilot screen (AID 601;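 active means viability loss from added drug above about 55%, and viability with drug at most 40%, in both replicates, limit read from the data, passing the limit was not always enough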); conditions: CellTiter-Glo, 72 h, at 10 µM; for differential viability (reversal): stronger effect = higher value
[5] = yeast transport mutant growth inhibition pilot in 384-well plates, post-Golgi transport modulator project (AID 636; in the data active means inhibition above about 31%); conditions: absorbance 615 nm, about 18 h, stronger effect = higher value
[6] = growth suppression of yeast trafficking mutant, preliminary HTS, modulators of trafficking downstream of Golgi apparatus project, 1536-format plate, OD 615 nm (AID 637; in the data active means inhibition above about 30%); conditions: yeast transport mutant growth, absorbance 615 nm, 18 h; stronger effect = higher value
[7] = H69AR cells + 2 uM doxorubicin, measured here: viability with 2 uM doxorubicin, stronger effect = lower value
[8] = H69AR cells, compound alone cytotoxicity

Cc1cc(C(=O)Nc2nnc(C(F)(F)F)s2)no1
viability [1]: 98% (inactive) | viability [2]: 107% (inactive) | viability [3]: 105% (inactive) | differential viability (reversal) ([4]; H69AR cells + 2 uM doxorubicin): 5.13% (inactive) | viability [4, 7]: 99.8% | viability [4, 8]: 105% | inhibition [5]: -7.4% (inactive) | inhibition [6]: 0.32% (inactive)

CCCCOc1ccc(S(=O)(=O)n2c(C)nc3ccccc32)cc1
viability [1]: 138% (inactive) | viability [2]: 53.2% (inactive) | viability [3]: 87.1% (inactive) | differential viability (reversal) ([4]; H69AR cells + 2 uM doxorubicin): -7.77% (inactive) | viability [4, 7]: 94.8% | viability [4, 8]: 87.1% | inhibition [5]: -3.38% (inactive) | inhibition [6]: 1.33% (inactive)

Cc1ccc(N(CC(O)CN2CCCC2)S(=O)(=O)c2ccc(C)cc2)cc1 (configuration not stated)
viability [1]: 132% (inactive) | viability [2]: 103% (inactive) | viability [3]: 86.9% (inactive) | differential viability (reversal) ([4]; H69AR cells + 2 uM doxorubicin): -1.29% (inactive) | viability [4, 7]: 88.2% | viability [4, 8]: 86.9% | inhibition [5]: -5.21% (inactive) | inhibition [6]: -1.94% (inactive)

CCCNC(=O)N1CCN(S(=O)(=O)c2ccc(C)c(C)c2)CC1
viability [1]: 85% (inactive) | viability [2]: 112% (inactive) | viability [3]: 95% (inactive) | differential viability (reversal) ([4]; H69AR cells + 2 uM doxorubicin): -0.65% (inactive) | viability [4, 7]: 95.7% | viability [4, 8]: 95% | inhibition [5]: 3.42% (inactive) | inhibition [6]: 0% (inactive)

CS(=O)(=O)N(CC(=O)Nc1ccc2c(c1)OCO2)Cc1ccc(Cl)cc1
viability [1]: 70% (inactive) | viability [2]: 88.5% (inactive) | viability [3]: 95% (inactive) | differential viability (reversal) ([4]; H69AR cells + 2 uM doxorubicin): -7.89% (inactive) | viability [4, 7]: 103% | viability [4, 8]: 95% | inhibition [5]: -6.58% (inactive) | inhibition [6]: 2.73% (inactive)

NC(=O)C1CCN(C(=S)c2cccs2)CC1
viability [1]: 77% (inactive) | viability [2]: 102% (inactive) | viability [3]: 96.1% (inactive) | differential viability (reversal) ([4]; H69AR cells + 2 uM doxorubicin): 11.5% (inactive) | viability [4, 7]: 84.7% | viability [4, 8]: 96.1% | inhibition [5]: -8.49% (inactive) | inhibition [6]: 3.39% (inactive)

Cc1[nH]c2ccc(F)cc2c(=O)c1SC(F)(F)C(F)C(F)(F)F (configuration not stated)
viability [1]: 72% (inactive) | viability [2]: 92.5% (inactive) | viability [3]: 83.3% (inactive) | differential viability (reversal) ([4]; H69AR cells + 2 uM doxorubicin): -14.3% (inactive) | viability [4, 7]: 97.6% | viability [4, 8]: 83.3% | inhibition [5]: -5.95% (inactive) | inhibition [6]: -5.27% (inactive)

CC1CC(C)CN(CC(=O)Nc2ccc(S(N)(=O)=O)cc2)C1 (configuration not stated)
viability [1]: 96% (inactive) | viability [2]: 96.9% (inactive) | viability [3]: 84.9% (inactive) | differential viability (reversal) ([4]; H69AR cells + 2 uM doxorubicin): 2.1% (inactive) | viability [4, 7]: 82.8% | viability [4, 8]: 84.9% | inhibition [5]: 3.29% (inactive) | inhibition [6]: -2.58% (inactive)

CCOC(=O)CSc1nnc2n1C(C)(C)Cc1ccccc1-2
viability [1]: 110% (inactive) | viability [2]: 111% (inactive) | viability [3]: 101% (inactive) | differential viability (reversal) ([4]; H69AR cells + 2 uM doxorubicin): -5.61% (inactive) | viability [4, 7]: 106% | viability [4, 8]: 101% | inhibition [5]: 4.32% (inactive) | inhibition [6]: -0.91% (inactive)

O=c1[nH]c2cc3c(cc2cc1C(c1nnnn1C1CCCCC1)N1CCSCC1)OCCO3 (configuration not stated)
viability [1]: 97% (inactive) | viability [2]: 93.1% (inactive) | viability [3]: 98.8% (inactive) | differential viability (reversal) ([4]; H69AR cells + 2 uM doxorubicin): -1.53% (inactive) | viability [4, 7]: 100% | viability [4, 8]: 98.8% | inhibition [5]: -0.81% (inactive) | inhibition [6]: 1.45% (inactive)

CNC(=O)CSc1nc2c(c(=O)n(C)c(=O)n2C)n1Cc1ccc(C)cc1
viability [1]: 100% (inactive) | viability [2]: 92.4% (inactive) | viability [3]: 96.2% (inactive) | differential viability (reversal) ([4]; H69AR cells + 2 uM doxorubicin): 16.2% (inactive) | viability [4, 7]: 79.9% | viability [4, 8]: 96.2% | inhibition [5]: -2% (inactive) | inhibition [6]: -7.45% (inactive)

Cc1ccc(CS(=O)(=O)Cc2ccc(C(=O)NCc3ccccn3)o2)cc1
viability [1]: 95% (inactive) | viability [2]: 99.8% (inactive) | viability [3]: 99.4% (inactive) | differential viability (reversal) ([4]; H69AR cells + 2 uM doxorubicin): 9% (inactive) | viability [4, 7]: 90.4% | viability [4, 8]: 99.4% | inhibition [5]: -1.87% (inactive) | inhibition [6]: -0.18% (inactive)

CCNc1ccc(S(=O)(=O)C(F)(F)F)cc1NC(=O)C12CCC(CC1)C2
viability [1]: 102% (inactive) | viability [2]: 102% (inactive) | viability [3]: 92.3% (inactive) | differential viability (reversal) ([4]; H69AR cells + 2 uM doxorubicin): -3.33% (inactive) | viability [4, 7]: 95.7% | viability [4, 8]: 92.3% | inhibition [5]: 1.78% (inactive) | inhibition [6]: 2% (inactive)

COC(=O)c1ccc2c(=O)n(NC(C)=O)c(=S)[nH]c2c1
viability [1]: 93% (inactive) | viability [2]: 109% (inactive) | viability [3]: 93.7% (inactive) | differential viability (reversal) ([4]; H69AR cells + 2 uM doxorubicin): 10.7% (inactive) | viability [4, 7]: 83% | viability [4, 8]: 93.7% | inhibition [5]: -6.67% (inactive) | inhibition [6]: 3.09% (inactive)

O=C(O)CCn1c(=O)c2ccccc2c2ccccc2c1=O
viability [1]: 87% (inactive) | viability [2]: 109% (inactive) | viability [3]: 100% (inactive) | differential viability (reversal) ([4]; H69AR cells + 2 uM doxorubicin): 5.16% (inactive) | viability [4, 7]: 94.8% | viability [4, 8]: 100% | inhibition [5]: 0.14% (inactive) | inhibition [6]: -8.06% (inactive)

CCOc1ccc(-c2cn(S(=O)(=O)c3cccc4nsnc34)nc2N)cc1
viability [1]: 117% (inactive) | viability [2]: 94.8% (inactive) | viability [3]: 84.8% (inactive) | differential viability (reversal) ([4]; H69AR cells + 2 uM doxorubicin): 3.21% (inactive) | viability [4, 7]: 81.6% | viability [4, 8]: 84.8% | inhibition [5]: 34.9% (active) | inhibition [6]: 31% (active)

Cc1cccc(C)c1-n1nnnc1SCSc1nnnn1-c1c(C)cccc1C
viability [1]: 92% (inactive) | viability [2]: 66.8% (inactive) | viability [3]: 72.1% (inactive) | differential viability (reversal) ([4]; H69AR cells + 2 uM doxorubicin): -1.23% (inactive) | viability [4, 7]: 73.3% | viability [4, 8]: 72.1% | inhibition [5]: -7.81% (inactive) | inhibition [6]: -0.73% (inactive)

Nc1nc2ccc(OC(F)(F)F)cc2s1
viability [1]: 88% (inactive) | viability [2]: 76.5% (inactive) | viability [3]: 71.9% (inactive) | differential viability (reversal) ([4]; H69AR cells + 2 uM doxorubicin): -19.7% (inactive) | viability [4, 7]: 91.6% | viability [4, 8]: 71.9% | inhibition [5]: -0.13% (inactive) | inhibition [6]: 0.33% (inactive)

CC(C)NCC(O)COc1ccc(CCOCC2CC2)cc1 (configuration not stated)
viability [1]: 102% (inactive) | viability [2]: 83.3% (inactive) | viability [3]: 95.8% (inactive) | differential viability (reversal) ([4]; H69AR cells + 2 uM doxorubicin): -14.9% (inactive) | viability [4, 7]: 111% | viability [4, 8]: 95.8% | inhibition [5]: -0.91% (inactive) | inhibition [6]: -5% (inactive)

CC(C)n1nnnc1SCC(=O)Nc1ccccc1N1CCOCC1
viability [1]: 53% (inactive) | viability [2]: 98.4% (inactive) | viability [3]: 98.5% (inactive) | differential viability (reversal) ([4]; H69AR cells + 2 uM doxorubicin): -0.48% (inactive) | viability [4, 7]: 99% | viability [4, 8]: 98.5% | inhibition [5]: -5.75% (inactive) | inhibition [6]: 2.73% (inactive)

Cc1cc(C)cc(N2C(=O)C3C4C=CC(C4)C3C2=O)c1 (configuration not stated)
viability [1]: 100% (inactive) | viability [2]: 109% (inactive) | viability [3]: 93% (inactive) | differential viability (reversal) ([4]; H69AR cells + 2 uM doxorubicin): 7.94% (inactive) | viability [4, 7]: 85% | viability [4, 8]: 93% | inhibition [5]: -3.15% (inactive) | inhibition [6]: 2.36% (inactive)

CCN(CC)S(=O)(=O)c1ccc(NC(=O)Cn2cnc3ccccc3c2=O)cc1
viability [1]: 87% (inactive) | viability [2]: 85.9% (inactive) | viability [3]: 93.8% (inactive) | differential viability (reversal) ([4]; H69AR cells + 2 uM doxorubicin): 8.02% (inactive) | viability [4, 7]: 85.8% | viability [4, 8]: 93.8% | inhibition [5]: 0.96% (inactive) | inhibition [6]: -1.29% (inactive)

CCSC(SCC)[C@H](O)[C@@H](O)[C@H](O)[C@H](O)CO
viability [1]: 103% (inactive) | viability [2]: 104% (inactive) | viability [3]: 101% (inactive) | differential viability (reversal) ([4]; H69AR cells + 2 uM doxorubicin): 6.02% (inactive) | viability [4, 7]: 94.8% | viability [4, 8]: 101% | inhibition [5]: -5.19% (inactive) | inhibition [6]: 0% (inactive)

CCOC(=O)c1c2n(c3ccc(O)cc13)CCCCC2
viability [1]: 111% (inactive) | viability [2]: 89.7% (inactive) | viability [3]: 82.4% (inactive) | differential viability (reversal) ([4]; H69AR cells + 2 uM doxorubicin): 1.8% (inactive) | viability [4, 7]: 80.6% | viability [4, 8]: 82.4% | inhibition [5]: -7.47% (inactive) | inhibition [6]: 0% (inactive)
